Measurements taken from ChEMBL document CHEMBL1122071, “Avermectin acyl derivatives with anthelmintic activity” (1982).

Columns and labels:
Assay type in all cases: functional
[1] = tested on: Trichostrongylus colubriformis; test: Anthelmintic efficacy against Trichostrongylus colubriformis (T.c) in sheep at dose of 0.1 mg/kg administered subcutaneously; conditions: route subcutaneous
Procedure, shortened: (§1)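 Experimentally infected lambs carrying mixed nematode species each received 0.1 mg/kg by subcutaneous injection, one sheep per treatment. An untreated infected group of 6 lambs served as comparison, with worm burdens given as the geometric mean number of worms per lamb. Efficacy was scored for each parasite species.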

Cooperia curticei [2] = test: Anthelmintic efficacy against immature (EL4) Cooperia curticei. in sheep at dose of 0.1 mg/kg administered subcutaneously; conditions: route subcutaneous
[3] = tested on: Trichostrongylus colubriformis; test: Minimal dose necessary to eliminate > 83% of Trichostrongylus colubriformis infection in gerbils
Haemonchus contortus [4] = test: Anthelmintic efficacy against adult Haemonchus contortus (H.c) in sheep at dose of 0.1 mg/kg administered subcutaneously; conditions: route subcutaneous; procedure, shortened: as §1
Cooperia curticei [5] = test: Anthelmintic efficacy against adult Cooperia curticei. in sheep at dose of 0.1 mg/kg administered subcutaneously; conditions: route subcutaneous
[6] = tested on: Oesophagostomum columbianum; test: Anthelmintic efficacy against Oseophagostomum columbianum (Oe. c) in sheep at dose of 0.1 mg/kg administered subcutaneously; conditions: route subcutaneous; procedure, shortened: as §1
Trichostrongylus axei [7] = test: Anthelmintic efficacy against Trichostrongylus axei (T.a) in sheep at dose of 0.1 mg/kg administered subcutaneously; 60-89; conditions: route subcutaneous; procedure, shortened: as §1
Trichostrongylus axei [8] = test: Anthelmintic efficacy against Trichostrongylus axei (T.a) in sheep at dose of 0.025 mg/kg administered orally; 60-89%
Procedure, shortened: (§2)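 Lambs were experimentally infected with mixed gastrointestinal nematodes: Haemonchus contortus, Ostertagia circumcincta, Trichostrongylus axei, T. colubriformis, Cooperia oncophora and Oesophagostomum columbianum. Dosing was oral, in mg/kg, with 3 sheep per dose group. An untreated infected group of 6 sheep served as reference, with worm burdens given as the geometric mean per lamb. Immature (EL4) and adult worms were scored separately.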

Cooperia oncophora [9] = test: Anthelmintic efficacy against immature (EL4) Cooperia oncopphora (C.o) in sheep at dose of 0.025 mg/kg administered orally; 0-19%; procedure, shortened: as §2
[10] = tested on: Oesophagostomum columbianum; test: Anthelmintic efficacy against Oseophagostomum columbianum (Oe. c) in sheep at dose of 0.1 mg/kg administered orally; conditions: route oral
Procedure, shortened: (§3)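 Lambs experimentally infected with mixed gastrointestinal nematodes (H. contortus, O. circumcincta, T. axei, T. colubriformis, C. oncophora, Oe. columbianum) were dosed orally, 1–3 sheep per dose. An untreated infected group of 6 was included, with worm burdens given as the geometric mean number of worms per lamb. Efficacy was scored against adult and, where listed, EL4 stages.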

[11] = tested on: Oesophagostomum columbianum; test: Anthelmintic efficacy against Oseophagostomum columbianum (Oe. c) in sheep at dose of 0.05 mg/kg administered orally; conditions: route oral; procedure, shortened: as §2
[12] = tested on: Trichostrongylus colubriformis; test: Anthelmintic efficacy against Trichostrongylus colubriformis (T.c) in sheep at dose of 0.025 mg/kg administered orally; 60-89%; procedure, shortened: as §2
Haemonchus contortus [13] = test: Anthelmintic efficacy against adult Haemonchus contortus (H.c) in sheep at dose of 0.05 mg/kg administered orally; conditions: route oral; procedure, shortened: as §2
Haemonchus contortus [14] = test: Anthelmintic efficacy against adult Haemonchus contortus (H.c) in sheep at dose of 0.025 mg/kg administered orally; conditions: route oral; procedure, shortened: as §2
[15] = tested on: Teladorsagia circumcincta; test: Anthelmintic efficacy against adult Ostertagia circumcincta (O. c) in sheep at dose of 0.05 mg/kg administered orally; conditions: route oral; procedure, shortened: as §2
Cooperia oncophora [16] = test: Anthelmintic efficacy against adult Cooperia oncopphora (C.o) in sheep at dose of 0.1 mg/kg administered orally; conditions: route oral; procedure, shortened: as §2
Cooperia oncophora [17] = test: Anthelmintic efficacy against immature (EL4) Cooperia oncopphora (C.o) in sheep at dose of 0.05 mg/kg administered orally; conditions: route oral; procedure, shortened: as §2
Haemonchus contortus [18] = test: Anthelmintic efficacy against immature (EL4) Haemonchus contortus (H.c) in sheep at dose of 0.05 mg/kg administered orally; conditions: route oral; procedure, shortened: as §2
[19] = tested on: Oesophagostomum columbianum; test: Anthelmintic efficacy against Oseophagostomum columbianum (Oe. c) in sheep at dose of 0.025 mg/kg administered orally; conditions: route oral; procedure, shortened: as §2
[20] = tested on: Teladorsagia circumcincta; test: Anthelmintic efficacy against immature (EL4) Ostertagia circumcincta (O. c) in sheep at dose of 0.1 mg/kg administered orally; conditions: route oral; procedure, shortened: as §2
[21] = tested on: Teladorsagia circumcincta; test: Anthelmintic efficacy against immature (EL4) Ostertagia circumcincta (O. c) in sheep at dose of 0.05 mg/kg administered orally; conditions: route oral; procedure, shortened: as §2
Cooperia oncophora [22] = test: Anthelmintic efficacy against adult Cooperia oncopphora (C.o) in sheep at dose of 0.025 mg/kg administered orally; 20-59%; procedure, shortened: as §2
Cooperia oncophora [23] = test: Anthelmintic efficacy against adult Cooperia oncopphora (C.o) in sheep at dose of 0.05 mg/kg administered orally; conditions: route oral; procedure, shortened: as §2
[24] = tested on: Teladorsagia circumcincta; test: Anthelmintic efficacy against […] (EL4) Ostertagia circumcincta (O. c) in sheep at dose of 0.025 mg/kg administered orally; 60-89%; procedure, shortened: as §2
[25] = tested on: Teladorsagia circumcincta; test: Anthelmintic efficacy against immature (EL4) Ostertagia circumcincta (O. c) in sheep at dose of 0.025 mg/kg administered orally; 20-59%; procedure, shortened: as §2
Trichostrongylus axei [26] = test: Anthelmintic efficacy against Trichostrongylus axei (T.a) in sheep at dose of 0.1 mg/kg administered orally; conditions: route oral; procedure, shortened: as §3
Haemonchus contortus [27] = test: Anthelmintic efficacy against immature (EL4) Haemonchus contortus (H.c) in sheep at dose of 0.025 mg/kg administered orally; conditions: route oral; procedure, shortened: as §2
[28] = tested on: Trichostrongylus colubriformis; test: Anthelmintic efficacy against Trichostrongylus colubriformis (T.c) in sheep at dose of 0.05 mg/kg administered orally; conditions: route oral; procedure, shortened: as §2
[29] = tested on: Teladorsagia circumcincta; test: Anthelmintic efficacy against adult Ostertagia circumcincta (O. c) in sheep at dose of 0.1 mg/kg administered orally; conditions: route oral; procedure, shortened: as §3
Trichostrongylus axei [30] = test: Anthelmintic efficacy against Trichostrongylus axei (T.a) in sheep at dose of 0.05 mg/kg administered orally; conditions: route oral; procedure, shortened: as §2
Haemonchus contortus [31] = test: Anthelmintic efficacy against immature (EL4) Haemonchus contortus (H.c) in sheep at dose of 0.1 mg/kg administered orally; conditions: route oral; procedure, shortened: as §2
Cooperia oncophora [32] = test: Anthelmintic efficacy against immature (EL4) Cooperia oncopphora (C.o) in sheep at dose of 0.1 mg/kg administered orally; conditions: route oral; procedure, shortened: as §2
Haemonchus contortus [33] = test: Anthelmintic efficacy against adult Haemonchus contortus (H.c) in sheep at dose of 0.1 mg/kg administered orally; conditions: route oral; procedure, shortened: as §3
[34] = tested on: Trichostrongylus colubriformis; test: Anthelmintic efficacy against Trichostrongylus colubriformis (T.c) in sheep at dose of 0.1 mg/kg administered orally; conditions: route oral; procedure, shortened: as §2
[35] = tested on: Oesophagostomum columbianum; test: Anthelmintic efficacy against Oseophagostomum columbianum (Oe. c) in sheep at dose of 0.25 mg/kg administered orally; conditions: route oral; procedure, shortened: as §3
Trichostrongylus axei [36] = test: Anthelmintic efficacy against Trichostrongylus axei (T.a) in sheep at dose of 0.25 mg/kg administered orally; conditions: route oral; procedure, shortened: as §3
[37] = tested on: Oesophagostomum columbianum; test: Anthelmintic efficacy against Oseophagostomum columbianum (Oe. c) in sheep at dose of 0.15 mg/kg administered orally; conditions: route oral; procedure, shortened: as §3
Haemonchus contortus [38] = test: Anthelmintic efficacy against adult Haemonchus contortus (H.c) in sheep at dose of 0.15 mg/kg administered orally; conditions: route oral; procedure, shortened: as §3
[39] = tested on: Teladorsagia circumcincta; test: Anthelmintic efficacy against adult Ostertagia circumcincta (O. c) in sheep at dose of 0.25 mg/kg administered orally; conditions: route oral; procedure, shortened: as §3
[40] = tested on: Trichostrongylus colubriformis; test: Anthelmintic efficacy against Trichostrongylus colubriformis (T.c) in sheep at dose of 0.15 mg/kg administered orally; conditions: route oral; procedure, shortened: as §3
Cooperia oncophora [41] = test: Anthelmintic efficacy against adult Cooperia oncopphora (C.o) in sheep at dose of 0.15 mg/kg administered orally; conditions: route oral; procedure, shortened: as §3
Trichostrongylus axei [42] = test: Anthelmintic efficacy against Trichostrongylus axei (T.a) in sheep at dose of 0.15 mg/kg administered orally; conditions: route oral; procedure, shortened: as §3
[43] = tested on: Teladorsagia circumcincta; test: Anthelmintic efficacy against adult (EL4) Ostertagia circumcincta (O. c) in sheep at dose of 0.15 mg/kg administered orally; conditions: route oral; procedure, shortened: as §3
[44] = tested on: Trichostrongylus colubriformis; test: Anthelmintic efficacy against Trichostrongylus colubriformis (T.c) in sheep at dose of 0.25 mg/kg administered orally; conditions: route oral; procedure, shortened: as §3
Cooperia oncophora [45] = test: Anthelmintic efficacy against adult Cooperia oncopphora (C.o) in sheep at dose of 0.25 mg/kg administered orally; conditions: route oral; procedure, shortened: as §3
[46] = tested on: Teladorsagia circumcincta; test: Anthelmintic efficacy against immature (EL4) Ostertagia circumcincta (O. c) in sheep at dose of 0.15 mg/kg administered orally; 20-59%
Haemonchus contortus [47] = test: Anthelmintic efficacy against adult Haemonchus contortus (H.c) in sheep at dose of 0.25 mg/kg administered orally; conditions: route oral; procedure, shortened: as §3

CC[C@H](C)[C@H]1O[C@]2(C=C[C@@H]1C)C[C@@H]1C[C@@H](C/C=C(\C)[C@@H](O[C@H]3C[C@@H](OC)[C@@H](O[C@H]4C[C@@H](OC)[C@@H](OC(=O)CCC(=O)O)[C@H](C)O4)[C@H](C)O3)[C@@H](C)/C=C/C=C3\CO[C@@H]4[C@H](O)C(C)=C[C@@H](C(=O)O1)[C@]34O)O2
Efficacy [1]: >90% | Efficacy (Cooperia curticei [2]): >90% | Dose [3]: 0.03 mg/kg | Efficacy (Haemonchus contortus [4]): >90% | Efficacy (Cooperia curticei [5]): >90% | Efficacy [6]: >90% | Efficacy (Trichostrongylus axei [7]): 60%

CC[C@H](C)[C@H]1O[C@]2(C=C[C@@H]1C)C[C@@H]1C[C@@H](C/C=C(\C)[C@@H](O[C@H]3C[C@H](OC)[C@@H](O[C@H]4C[C@H](OC)[C@@H](O)[C@H](C)O4)[C@H](C)O3)[C@@H](C)/C=C/C=C3\CO[C@@H]4[C@H](O)C(C)=C[C@@H](C(=O)O1)[C@]34O)O2 [ABAMECTIN COMPONENT B1A]
Efficacy (Trichostrongylus axei [8]): 60% | Efficacy (Cooperia oncophora [9]): 0% | Efficacy [10]: >90% | Efficacy [11]: >90% | Efficacy [12]: 60% | Efficacy (Haemonchus contortus [13]): >90% | Efficacy (Haemonchus contortus [14]): >90% | Efficacy [15]: >90% | Dose [3]: 0.025 mg/kg | Efficacy (Cooperia oncophora [16]): >90% | Efficacy (Cooperia oncophora [17]): >90% | Efficacy (Haemonchus contortus [18]): >90% | Efficacy [19]: >90% | Efficacy [20]: >90% | Efficacy [21]: >90% | Efficacy (Cooperia oncophora [22]): 20% | Efficacy (Cooperia oncophora [23]): >90% | Efficacy [24]: 60% | Efficacy [25]: 20% | Efficacy (Trichostrongylus axei [26]): >90% | Efficacy (Haemonchus contortus [27]): >90% | Efficacy [28]: >90% | Efficacy [29]: >90% | Efficacy (Trichostrongylus axei [30]): >90% | Efficacy (Haemonchus contortus [31]): >90% | Efficacy (Cooperia oncophora [32]): >90% | Efficacy (Haemonchus contortus [33]): >90% | Efficacy [34]: >90%

CC[C@H](C)[C@H]1O[C@]2(C=C[C@@H]1C)C[C@@H]1C[C@@H](C/C=C(\C)[C@@H](O[C@H]3C[C@@H](OC)[C@@H](O[C@H]4C[C@@H](OC)[C@@H](OC(C)=O)[C@H](C)O4)[C@H](C)O3)[C@@H](C)/C=C/C=C3\CO[C@@H]4[C@H](OC(C)=O)C(C)=C[C@@H](C(=O)O1)[C@]34O)O2
Efficacy [35]: >90% | Efficacy (Trichostrongylus axei [36]): >90% | Dose [3]: 0.25 mg/kg | Efficacy [37]: >90% | Efficacy (Haemonchus contortus [38]): >90% | Efficacy [39]: >90% | Efficacy [40]: >90% | Efficacy (Cooperia oncophora [41]): >90% | Efficacy (Trichostrongylus axei [42]): >90% | Efficacy [43]: >90% | Efficacy [44]: >90% | Efficacy (Cooperia oncophora [45]): >90% | Efficacy [46]: 20% | Efficacy (Haemonchus contortus [47]): >90%
